Test [1] relates to Respiratory syncytial virus. Kind of test: Antiviral activity against RSV A2 infected in human HEp2 cells assessed as protection against virus-induced cytopathic effect after 5 days by resazurin assay. It is filed as functional, organism-based. Conditions: A2, HEp-2, 120 h. An outline of the steps: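 HEp2 cells seeded at 10^3/well in 5% FBS-DMEM with 2 mM L-glutamine and 1 mM sodium pyruvate one day before infection. RSV A2 added in serum-free DMEM at final MOI 1, with compound added at the same time (final DMSO 0.5%). Incubated 5 days at 37°C/5% CO2. Resazurin then added for 6 h; fluorescence read at 545/590 nm. Percent inhibition per well; IC50 taken from the concentration-response curve.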

Test [2] deals with Respiratory syncytial virus. As to the kind of experiment: Antiviral activity against RSV B Washington infected in human HEp2 cells assessed as protection against virus-induced cytopathic effect after 6 days by resazurin assay. It is filed as functional, organism-based. The conditions noted are these: HEp-2, 144 h. In outline: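 HEp2 cells seeded at 10^3/well in 5% FBS-DMEM with glutamine and pyruvate one day before infection. RSV B Washington added in serum-free DMEM at final MOI 0.2, with compound added at the same time (0.5% DMSO final). Incubated 6 days at 37°C/5% CO2. Resazurin added for 6 h; fluorescence read at 545 nm ex / 590 nm em. IC50 taken from the concentration-response curve.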
On the technique in general: Protection from cytopathic effect is a common read-out in antiviral testing.

Test [3] deals with Respiratory syncytial virus. Kind of test: Antiviral activity against RSV A2 infected in human HEp2 cells assessed as protection against virus-induced cytopathic effect at 0.014 uM after 5 days by resazurin assay relative to control. It is filed as functional.
In another test the target is Vasopressin V2 receptor (Homo sapiens, UniProt P30518). Kind of test: Displacement of [3H] (Arg8)-vasopressin from human vasopressin V2 receptor expressed in CHO cell membranes after 60 mins. In general terms: Displacement assays read how much labelled ligand stays bound in the presence of the test substance.
In a further test the target is Vasopressin V1a receptor (Homo sapiens, UniProt P37288). Kind of test: Displacement of [3H] (Arg8)-vasopressin from human vasopressin V1a receptor expressed in CHO cell membranes after 60 mins.

Our source for the IC50, Activity and Ki values is ChEMBL document CHEMBL4261576, “Conformationally restricted benzothienoazepine respiratory syncytial virus inhibitors: their synthesis, structural analysis and biological activities” (Medchemcomm, 2018).

Values joined by “and” are separate entries in the source; they are usually repeats but may differ in a detail not shown here. Identical values can stand only once.

A word on the IC50: it is the concentration that inhibits the measured activity by half. As usually defined, the Ki is a measure of affinity in units of concentration, obtained from inhibition or displacement. Lower therefore signals higher affinity.

Vasopressin V1a receptor, sequence (P37288 whole entry): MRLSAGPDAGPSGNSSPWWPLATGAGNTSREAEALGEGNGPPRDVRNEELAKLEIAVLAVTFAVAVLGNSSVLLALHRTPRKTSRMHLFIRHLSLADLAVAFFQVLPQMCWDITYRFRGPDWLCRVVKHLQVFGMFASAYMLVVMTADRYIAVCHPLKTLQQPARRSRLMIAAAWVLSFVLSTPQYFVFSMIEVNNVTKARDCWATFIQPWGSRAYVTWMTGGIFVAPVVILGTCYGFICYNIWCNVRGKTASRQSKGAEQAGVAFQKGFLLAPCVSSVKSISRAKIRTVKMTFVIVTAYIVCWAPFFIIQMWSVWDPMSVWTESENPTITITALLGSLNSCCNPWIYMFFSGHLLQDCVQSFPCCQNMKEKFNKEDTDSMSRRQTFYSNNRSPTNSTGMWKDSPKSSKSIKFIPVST
Vasopressin V2 receptor, sequence (P30518 whole entry): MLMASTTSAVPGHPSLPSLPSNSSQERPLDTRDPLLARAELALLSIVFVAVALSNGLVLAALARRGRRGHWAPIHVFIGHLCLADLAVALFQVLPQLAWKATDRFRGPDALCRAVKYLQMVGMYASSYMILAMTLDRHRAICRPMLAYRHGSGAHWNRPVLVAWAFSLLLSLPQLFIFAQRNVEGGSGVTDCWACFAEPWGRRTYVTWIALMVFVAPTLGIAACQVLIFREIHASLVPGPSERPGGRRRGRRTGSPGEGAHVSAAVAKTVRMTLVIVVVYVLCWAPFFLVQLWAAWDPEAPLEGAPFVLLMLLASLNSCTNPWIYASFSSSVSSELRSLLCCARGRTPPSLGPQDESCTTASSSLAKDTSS

For `Cc1cnc(N2CC3(CCOCC3)C2)c(C(=O)Nc2ccc(C(=O)N3c4ccccc4-c4sc(C(=O)Nc5c(F)cccc5F)cc4C[C@H]3C)cc2)c1`, the IC50 came out at 0.18 nM in test [1] and 9.2 nM in test [2].
With `Cc1cnc(N2CC3(CCOCC3)C2)c(C(=O)Nc2ccc(C(=O)N3C[C@@H](C)c4cc(C(=O)Nc5c(C)cccc5F)sc4-c4ccccc43)cc2)c1`, in test [3], the Activity was 40%. Further, the IC50 in test [1] is greater than 14 nM; in test [2], greater than 1370 nM.
Regarding `Cc1cnc(N2CC3(CCOCC3)C2)c(C(=O)Nc2ccc(C(=O)N3C[C@H](C)c4cc(C(=O)Nc5c(C)cccc5F)sc4-c4ccccc43)cc2)c1`, the half-maximal inhibitory concentration (IC50) was determined as 0.51 nM in test [1] and 15 nM in test [2].
For `Cc1ccccc1C(=O)Nc1ccc(C(=O)N2CCC(=O)N(C)c3cccc(C)c32)cc1`, the Ki is 640 nM and 4700 nM at Vasopressin V2 receptor; 70 nM and 620 nM on Vasopressin V1a receptor.
Consider `Cc1cnc(N2CC3(CCOCC3)C2)c(C(=O)Nc2ccc(C(=O)N3c4ccccc4-c4sc(C(=O)Nc5c(F)cccc5F)cc4C[C@@H]3C)cc2)c1`, for which the figures for the IC50 in test [1] and in test [2] were greater than 14 nM and greater than 1360 nM, respectively.
On to `Cc1cnc(N2CC3(CCOCC3)C2)c(C(=O)Nc2ccc(C(=O)N3CCc4cc(C(=O)Nc5c(C)cccc5F)sc4-c4ccccc43)cc2)c1` [PC-786], for which the 50% inhibitory concentration (IC50) in test [1] was found to be 0.32 nM; in test [2], 7.2 nM.
For `Cc1cnc(N2CC3(CCOCC3)C2)c(C(=O)Nc2ccc(C(=O)N3CC(C)c4cc(C(=O)Nc5c(C)cccc5F)sc4-c4ccccc43)cc2)c1` (racemic) the same measures were 1.1 nM and 17 nM.
For the compound `Cc1cnc(N2CC3(CCOCC3)C2)c(C(=O)Nc2ccc(C(=O)N3c4ccccc4-c4sc(C(=O)Nc5c(F)cccc5F)cc4CC3C)cc2)c1` (racemic), the 50% inhibitory concentration (IC50) turned out to be 0.45 nM in test [1] and 13 nM in test [2].
